# Test results: ChEMBL document CHEMBL4177626, “Synthesis and anti-HCV activity of a series of β-d-2'-deoxy-2'-dibromo nucleosides and their corresponding phosphoramidate prodrugs” (Bioorg Med Chem Lett, 2017)
# Active and inactive are the calls of the source. The calls are words filed in the database; no cut-off is given here.
# How the values were obtained:
# [1] = test system: Human immunodeficiency virus; assay: Antiviral activity against Human immunodeficiency virus up to 10 uM; format: functional, organism-based
# [2] = test system: Respiratory syncytial virus; assay: Antiviral activity against Respiratory syncytial virus up to 10 uM; format: functional, organism-based
# Dengue virus = assay: Antiviral activity against Dengue virus up to 10 uM; format: functional, organism-based
# West Nile virus = assay: Antiviral activity against West Nile virus up to 10 uM; format: functional, organism-based
# [3] = test system: unidentified influenza virus; assay: Antiviral activity against Influenza virus up to 10 uM; format: functional, organism-based
# Huh-7 = assay: Cytotoxicity against human HuH7 cells assessed as reduction in cell viability by MTT assay; format: cell-based
# Chikungunya virus = assay: Antiviral activity against Chikungunya virus up to 10 uM; format: functional, organism-based
# PBMC = assay: (§1) Cytotoxicity against human PBMC assessed as reduction in cell viability after 6 days by trypan blue exclusion assay; format: cell-based; details: pbmc, 144 h
# Hepatitis C virus = assay: Antiviral activity against HCV genotype 1b infected in human HuH7 cells assessed as inhibition of viral RNA replication after 5 days by RT-PCR method; format: functional, organism-based, Hepacivirus hominis; details: Huh-7, 120 h
# Outline: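 Subgenomic HCV genotype 1b replicon in Huh-7 cells. Inhibition of replicon RNA replication was measured by extracting and amplifying HCV RNA. Cellular ribosomal RNA was extracted and amplified at the same time, as a parallel cytotoxicity read-out.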
# Vero = assay: (§2) Cytotoxicity against African green monkey Vero cells assessed as reduction in cell viability after 6 days by trypan blue exclusion assay; format: cell-based; details: chlorocebus sabaeus, vero, 144 h
# CCRF-CEM = assay: (§3) Cytotoxicity against human CEM cells assessed as reduction in cell viability after 6 days by trypan blue exclusion assay; format: cell-based; details: ccrf-cem, 144 h
# Norovirus = assay: Antiviral activity against Norovirus up to 10 uM; format: functional, organism-based
# Ebolavirus = assay: Antiviral activity against Ebolavirus up to 10 uM; format: functional
# [4] = as §1; format: cell-based; details: PBMC
# [5] = as §2; format: cell-based; details: chlorocebus sabaeus, Vero cells
# [6] = as §3; format: cell-based, CCRF-CEM; details: CEM cells
Structure (SMILES),Activity [1],Activity [2],Activity (Dengue virus),Activity (West Nile virus),Activity [3],CC50 (Huh-7) [µM],Activity (Chikungunya virus),CC50 (PBMC) [µM],EC50 (Hepatitis C virus) [µM],CC50 (Vero) [µM],CC50 (CCRF-CEM) [µM],Activity (Norovirus),Activity (Ebolavirus),EC90 (Hepatitis C virus) [µM],CC50 at 144 h [4] [µM],CC50 at 144 h [5] [µM],CC50 at 144 h [6] [µM]
CC(C)OC(=O)[C@H](C)N[P@](=O)(OC[C@H]1O[C@@H](n2cnc3c(=O)[nH]c(N)nc32)C(Br)(Br)[C@@H]1O)Oc1ccccc1,inactive,inactive,inactive,inactive,inactive,> 10,inactive,> 100,> 10,> 100,34,inactive,inactive,–,–,–,–
CC(C)OC(=O)[C@H](C)N[P@](=O)(OC[C@H]1O[C@@H](n2ccc(N)nc2=O)C(Br)(Br)[C@@H]1O)Oc1ccccc1,inactive,inactive,inactive,inactive,inactive,> 10,inactive,> 100,> 10,> 100,73,inactive,inactive,> 10,–,–,–
CC(C)OC(=O)[C@H](C)N[P@](=O)(OC[C@H]1O[C@@H](n2ccc(=O)[nH]c2=O)C(Br)(Br)[C@@H]1O)Oc1ccccc1,inactive,inactive,inactive,inactive,inactive,> 10,inactive,> 100,1.5,> 100,95,inactive,inactive,2.7,–,–,–
CC(C)OC(=O)[C@H](C)N[P@](=O)(OC[C@H]1O[C@@H](n2cnc3c(N)ncnc32)C(Br)(Br)[C@@H]1O)Oc1ccccc1,inactive,inactive,inactive,inactive,inactive,> 10,inactive,57,> 10,60,33,inactive,inactive,–,–,–,–
"Nc1nc2c(ncn2[C@@H]2O[C@H](CO)C(O)C2(Br)Br)c(=O)[nH]1 (single isomer, unassigned)",inactive,inactive,inactive,inactive,inactive,> 10,inactive,> 100,> 10,> 100,> 100,inactive,inactive,> 10,–,–,–
"Nc1ccn([C@@H]2O[C@H](CO)C(O)C2(Br)Br)c(=O)n1 (single isomer, unassigned)",inactive,inactive,inactive,inactive,inactive,> 10,inactive,> 100,> 10,> 100,82,inactive,inactive,–,–,–,–
"Nc1ncnc2c1ncn2[C@@H]1O[C@H](CO)C(O)C1(Br)Br (single isomer, unassigned)",inactive,inactive,inactive,inactive,inactive,> 10,inactive,> 100,> 10,> 100,> 100,inactive,inactive,> 10,–,–,–
"O=c1ccn([C@@H]2O[C@H](CO)C(O)C2(Br)Br)c(=O)[nH]1 (single isomer, unassigned)",inactive,inactive,inactive,inactive,inactive,> 33,inactive,> 100,> 33,> 100,> 100,inactive,inactive,> 33,–,–,–
CC(C)OC(=O)[C@H](C)N[P@](=O)(OC[C@H]1O[C@@H](n2ccc(=O)[nH]c2=O)[C@](C)(F)[C@@H]1O)Oc1ccccc1 [SOFOSBUVIR],–,–,–,–,–,> 10,–,–,0.2,–,–,–,–,0.5,> 100,> 100,> 100
